{"source": "paper PMC4800303", "about": "(British Journal of Cancer, 2016)", "key": {"[1]": {"system": "BRAF-mutated (V600E/K) metastatic melanoma", "conditions": "pivotal phase III registration trial; ref Chapman et al., 2011; cited from earlier work"}, "Cyclin D1": {"system": "Cyclin D1", "test": "Biomarker model: effect of vemurafenib on Cyclin D1 in A375 xenograft tumours", "type": "in vivo, mice", "method_in_brief": "(§1)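 A375 xenograft mice given single oral vemurafenib: 15 mg kg⁻¹ with blood and tumour at 1, 2, 6, 12, 24, 48 h; 7.5, 30 or 60 mg kg⁻¹ with sampling at 4, 8, 24 h; n=5 per time point. Tumour biomarkers expressed as percentage of vehicle control. Plasma PK fitted by one-compartment model with saturable absorption; indirect response model links concentration to pMEK, driving pERK; values from model fitting/simulation.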"}, "A375 xenograft tumours": {"system": "A375 xenograft tumours", "test": "Tumour growth inhibition and tumour model in A375 xenograft tumours", "type": "in vivo, mice", "conditions": "continuous vemurafenib treatment; estimated", "method_in_brief": "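A375 xenograft mice received vemurafenib 15 mg kg⁻¹ twice daily for 48 days to allow resistance. They then received abemaciclib 90 mg kg⁻¹ daily or continued vemurafenib for 28 days (n=8 per group), with vehicle controls (n=8). Tumour size was measured every 3–4 days for ∼13 weeks. Time to resistance was estimated by the tumour growth model with a modulator compartment.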"}, "[2]": {"system": "phospho-(ser217/221)-mitogen-activated protein kinase kinase (pMEK)", "type": "in vivo, mice", "conditions": "after a 15 mg kg^−1 dose of vemurafenib", "method_in_brief": "as §1"}, "[3]": {"system": "phospho-(thr202/tyr204)-ERK (pERK)", "test": "Biomarker model: effect of vemurafenib on pERK in A375 xenograft tumours", "type": "in vivo, mice", "method_in_brief": "as §1"}, "[4]": {"test": "Pharmacokinetics in xenograft tumour-bearing mice", "type": "in vivo", "conditions": "vemurafenib and abemaciclib coadministered; data not shown"}, "pRb": {"system": "pRb", "test": "Biomarker model: effect of vemurafenib on pRb in A375 xenograft tumours", "type": "in vivo, mice", "conditions": "Mus musculus, A-375, read-out: Inhibition of pRb", "method_in_brief": "as §1"}, "Total Rb": {"system": "Total Rb", "test": "Abemaciclib-mediated inhibition of Total Rb in xenograft tumours", "type": "in vivo, mice", "conditions": "50 mg kg^−1 every day", "method_in_brief": "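Colo-205 xenograft mice given abemaciclib 50 mg kg⁻¹ orally once daily for 56 days; tumour collected at 28 and 56 days, n=5 per time point. Tumour lysates assayed for Total Rb alongside pRb, TopoIIα and pHH3. Data were added to a refit of the cell-cycle PK/PD model.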"}, "[5]": {"system": "phospho-(ser780)-Rb (pRb)", "type": "in vivo, mice", "conditions": "Mus musculus, COLO 205, read-out: IC50,Abemaciclib", "method_in_brief": "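Semimechanistic PK/PD model with four sequential transit compartments (early G1, late G1, S, G2/M). pRb, TopoIIα and pHH3 represent late G1, S and G2/M phase density. Model refitted to colo-205 xenograft biomarker data, including Total Rb after single or daily oral 50 mg kg⁻¹ abemaciclib. Population approach for longitudinal data. IC50 is an estimated model parameter.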"}, "[6]": {"conditions": "after a 15 mg kg^−1 dose of vemurafenib"}, "[7]": {"conditions": "continuous vemurafenib, at time to resistance (∼30 days), model"}}}
{"smiles": "CN(C)/N=N/c1[nH]cnc1C(N)=O", "note": "[dacarbazine]", "values": [{"measurement": "Progression-free survival (PFS)", "setting": "[1]", "value": 1.6, "unit": "months"}]}
{"smiles": "CCCS(=O)(=O)Nc1ccc(F)c(C(=O)c2c[nH]c3ncc(-c4ccc(Cl)cc4)cc23)c1F", "note": "[vemurafenib]", "values": [{"measurement": "inhibition at 15 mg/kg", "setting": "Cyclin D1; Mus musculus, A-375, read-out: Inhibition of Cyclin D1", "value": 33, "unit": "%"}, {"measurement": "Time of maximum inhibition of Cyclin D1", "setting": "Cyclin D1; [6]", "value": 10, "unit": "h"}, {"measurement": "Elevation of Cyclin D1 over baseline at resistance", "setting": "Cyclin D1; [7]", "value": "nearly twofold"}, {"measurement": "Time to resistance", "setting": "A375 xenograft tumours", "value": "~30", "unit": "days"}, {"measurement": "Time of maximum inhibition of pMEK", "setting": "[2]", "value": 2, "unit": "h"}, {"measurement": "Time of maximum inhibition of pERK", "setting": "[3]; [6]", "value": 2, "unit": "h"}, {"measurement": "Elevation of pERK over baseline at resistance", "setting": "[3]; [7]", "value": "nearly twofold"}, {"measurement": "Pharmacokinetics after coadministration", "setting": "[4]", "value": "neither vemurafenib nor abemaciclib exhibited altered pharmacokinetics after coadministration"}, {"measurement": "Progression-free survival (PFS)", "setting": "[1]", "value": 5.3, "unit": "months"}, {"measurement": "inhibition at 15 mg/kg", "setting": "pRb", "value": 50, "unit": "%"}]}
{"smiles": "CCN1CCN(Cc2ccc(Nc3ncc(F)c(-c4cc(F)c5nc(C)n(C(C)C)c5c4)n3)nc2)CC1", "note": "[abemaciclib]", "values": [{"measurement": "Inhibition of Total Rb", "setting": "Total Rb", "value": "~40", "unit": "%"}, {"measurement": "IC50", "setting": "[5]", "value": 4.99, "unit": "ng/mL"}, {"measurement": "Pharmacokinetics after coadministration", "setting": "[4]", "value": "neither vemurafenib nor abemaciclib exhibited altered pharmacokinetics after coadministration"}]}
